Screens from PubChem.
KCNQ1 block = inhibitors of human KCNQ1 channel, primary screen, cell-based, thallium flux, high-throughput | Potassium voltage-gated channel subfamily KQT member 1 (Homo sapiens), P51787 | CHO-K1 KCNQ1, FluxOR thallium flux fluorescence; hits give high values | B-score at 10 µM | hit rate 1.3% among 310,000 | AID 2642, 2010;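 active means compounds whose thallium flux B-score, printed positive for inhibition, exceeds three library SD while starting fluorescence stays within three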;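 further: channel opened by potassium depolarization with thallium stimulus after 20 min compound exposure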
KCNK3 inh = human KCNK3 channel inhibitors, primary screen, CHO cells, FluxOR thallium flux, B-score | B-score at 10 µM | FluxOR fluorescence; hits give low values | hit rate 0.84% among 340,000;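 active means B-score under library mean minus 4 SD, starting fluorescence ratio at most library mean plus 5 SD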;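 further: more negative B-score means stronger inhibition of thallium flux through KCNK3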
KCNK9 block = KCNK9 potassium channel inhibitors, primary screen, HEK293 cells, thallium flux. FluxOR thallium flux fluorescence; hits give low values. B-score at 10 µM. hit rate 1.2% among 310,000. AID 488922, 2010;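 active means ratio B-score over 3 SD below the library mean, with starting fluorescence within 5 SD of its mean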;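 further: negative B-score means less thallium flux so channel inhibition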
Target sequence (Q9NPC2 whole entry, looked up): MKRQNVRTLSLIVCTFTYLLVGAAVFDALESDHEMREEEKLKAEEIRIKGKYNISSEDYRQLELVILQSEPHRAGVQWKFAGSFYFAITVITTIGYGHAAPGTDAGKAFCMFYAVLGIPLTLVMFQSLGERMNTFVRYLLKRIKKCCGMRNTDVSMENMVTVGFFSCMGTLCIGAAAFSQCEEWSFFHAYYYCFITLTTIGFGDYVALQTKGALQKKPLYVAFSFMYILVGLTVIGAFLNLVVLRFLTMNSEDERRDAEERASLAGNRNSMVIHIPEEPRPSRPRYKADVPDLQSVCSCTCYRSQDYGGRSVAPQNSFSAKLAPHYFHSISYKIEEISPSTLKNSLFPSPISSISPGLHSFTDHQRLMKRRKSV
Kir21 inh = inhibitors of mouse Kir2.1 inward-rectifier potassium channel; Inward rectifier potassium channel 2 (Mus musculus), P35561; HEK293-Kir2.1, FluxOR thallium flux fluorescence; hits give low values; B-score at 10 µM; hit rate 0.85% among 310,000; AID 1672, 2009;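 active means fluorescence ratio B-score at or below minus 3 SD of library scores, with starting-brightness B-score within 2 SD, cut at about -4.2 in these data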;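 further: channel flux triggered by added potassium and thallium sulfate stimulus; B-score of peak minus minimum fluorescence over baseline after thallium stimulus; more negative B-score means stronger Kir2.1 block with less thallium influx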
hERG rescue = hERG rescue from dofetilide block, primary screen, cell-based, CHO-hERG, FluxOR thallium flux, dofetilide IC70 | dofetilide IC70 present | activation (rescue from dofetilide block), less the hit threshold, % at 10 µM | hit rate 0.51% among 310,000 | AID 1511, 2009;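 active means activation above the mean of controls blocked by dofetilide plus 5 SD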;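 further: thallium influx through hERG after potassium depolarization seen as dye fluorescence rise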
KCNQ1 pot = potentiators or activators of KCNQ1 channel, primary screen, cell-based, thallium flux, high-throughput | Potassium voltage-gated channel subfamily KQT member 1 (Homo sapiens), P51787 | CHO-K1 KCNQ1, thallium flux FluxOR fluorescence; hits give high values | B-score at 10 µM | hit rate 0.35% among 310,000 | AID 2648, 2010;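 active means fluorescence ratio B-score, a plate-corrected score, at least three library SD, with initial intensity B-score within 5 SD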
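Schedule – 37 °C overnight plating, 90-min dark dye load, 20-min compound pretreatment · System – stable KCNQ1 CHO-K1 line · Probe or stimulus – thallium- and potassium-containing depolarizing buffer · Measured by – kinetic FluxOR fluorescence, 10 s baseline plus 110 s post-stimulus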
KCNK9 block conf = KCNK9 potassium channel inhibitors, confirmation, HEK293 cells, thallium flux, duplicate; shares compounds with KCNK9 block; FluxOR thallium flux fluorescence; inhibition, % at 10 µM; hit rate 43% among 4,900;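 active means thallium signal inhibited by more than 5 SD of the compound-free buffer control wells, on both duplicate plates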
Kir21 sel = mouse Kir2.1 channel inhibition, confirmation, selectivity assay for KCNK9 modulator project, cell-based, HEK293, thallium flux | Kir2.1 cells, FluxOR thallium flux fluorescence | shares compounds with KCNK9 block | AID 492993, 2010 | inhibition, % at 10 µM | hit rate 4% among 4,900;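 active means thallium signal drop more than 5 SD beyond the mean of the no-compound control wells, seen in both duplicate plates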;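 further: signal is fluorescence rise after thallium addition divided by baseline fluorescence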
HEK293 Tl ctr = thallium flux in non-induced HEK293 cells, confirmation, counter-screen for KCNK9 inhibitor project, cell-based, second counter screen, non-induced KCNK9-HEK293; shares compounds with KCNK9 block; FluxOR thallium flux; inhibition, % at 10 µM; hit rate 40% among 4,900; AID 492997, 2010;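 active means thallium signal drop beyond 5 SD of the untreated control mean, on both duplicate plates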
Large screens that a line does not name were inactive (follow-up assays come after a bar, where shown). A selection: hits, their analogues and other compounds. The true share with any hit is near 3.8%.

CCC(C)(C)n1nnnc1C(c1cc(OC)c(OC)c(OC)c1)N1CCN(c2ccccc2)CC1 (centres undefined)	none
C=CCn1c(SCc2ccc(C#N)cc2)nnc1-c1ccccc1	none
CCn1c(C)cc2c(c1=O)C(c1ccccc1)C(C(=O)OC)=C(N)O2 (centres undefined)	none
CCN1CCN(Cc2c(O)ccc3c2O/C(=C\c2ccccc2)C3=O)CC1	none
COc1cc(C(O)P(=O)(OCCC(C)C)c2ccc(N(C)C)cc2)cc(OC)c1OC (centres undefined)	none
Cc1cc(NC(=O)c2cccc3c2C(=O)N(C2CCCCC2)C3)ccc1Br	none
CCNC(=O)CCSc1nnc(-c2ccco2)o1	none
C=CCN1C(=O)C(Cc2ccccc2)S/C1=N/N=C/c1cccs1 (centres undefined)	KCNQ1 block 8 | KCNK9 block conf inactive | Kir21 sel inactive | HEK293 Tl ctr inactive
Cc1cc(C)n2nc(/C(C#N)=C/c3ccccn3)c(C#N)c2n1	none
O=c1nc(SCc2ccc(Cl)cc2)nc(-c2ccccc2)[nH]1	none | KCNK9 block conf inactive | Kir21 sel inactive | HEK293 Tl ctr inactive
Cc1ccc(C2=NOC(C)(c3nnc(-c4cccc(Cl)c4)o3)C2)cc1 (centres undefined)	none
COc1cc(/C=C(\C#N)C(=O)c2c(C)[nH]c3ccccc23)cc(OC)c1OC	none
CC(C)C[C@H](NC(=O)c1nc[nH]c1C(=O)NCc1ccc(CNC(=O)OC(C)(C)C)cc1)C(=O)OC(C)(C)C	KCNK9 block -8.84 | KCNK9 block conf 31.5% | Kir21 sel inactive | HEK293 Tl ctr 29.0%
COc1cc(OC)c(CN2CCC(Cc3ccccc3)CC2)cc1Br	Kir21 inh -4.82 | KCNK9 block conf inactive | Kir21 sel inactive | HEK293 Tl ctr inactive
COc1ccccc1-c1nnc(SC/C(O)=C(\C#N)c2nc3ccccc3[nH]2)n1C1CCCCC1	KCNK9 block -12 | KCNK9 block conf 72% | Kir21 sel inactive | HEK293 Tl ctr inactive
O=C(CCNc1ccc(Cl)cc1)c1cccs1	none
Cc1nc(-c2cccc(NC(=O)c3cccs3)c2)cs1	none
CC1Cc2ccccc2N1C(=S)NC1CCCC1 (centres undefined)	none | KCNK9 block conf inactive | Kir21 sel inactive | HEK293 Tl ctr inactive
COc1ccc(-c2nnc(SCC(=O)N/N=C/c3ccccc3C(=O)O)n2-c2ccc(Cl)cc2)cc1	none
COc1ccccc1N(C(=O)c1cncc(Br)c1)c1nc(-c2ccc(C)cc2)cs1	none
CCOc1ccc2nc(SCC(=O)NNC(=O)c3ccco3)c(C)cc2c1	none
Cc1ccc(S(=O)(=O)N2CCOCC2)cc1C(=O)OCC(=O)NC1CC1	none (no result: KCNQ1 block, KCNK9 block, Kir21 inh, hERG rescue, KCNQ1 pot)
COc1ccc(S(=O)(=O)NC(C)C(=O)NCc2ccncc2)cc1OC (centres undefined)	none
O=C(Nc1nnc(-c2ccccc2)o1)c1cc(Cl)sc1Cl	none
O=c1oc2ccccc2c(O)c1Cc1cc(Cl)c2cccnc2c1O	none | KCNK9 block conf inactive | Kir21 sel inactive | HEK293 Tl ctr inactive
